Columns and labels:
HEL = experiment: Cytotoxicity against human HEL cells assessed as cell growth inhibition by cell counting method; assay type: cell-based
Human alphaherpesvirus 3 [1] = experiment: Antiviral activity against thymidine kinase deficient Varicella-Zoster virus 07-1 infected in human HEL cells assessed as inhibition of virus-induced cytopathic effect; assay type: functional, cell-based; conditions: Human alphaherpesvirus 3, 07-1, HEL
In short: (§1)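 Confluent HEL fibroblast cultures were inoculated with 20 PFU of VZV in the presence of varying compound concentrations. Plaque formation was recorded once untreated infected controls reached completion.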

MT4 = experiment: Cytotoxicity against human MT4 cells assessed as reduction in cell viability by cell counting method; assay type: cell-based
In short: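 MT-4 cultures, untreated or treated, were assessed with an automated cell counter using propidium iodide staining to enumerate total and dead cells.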

CCRF-CEM = experiment: (§2) Cytostatic activity human CEM cells assessed as reduction in cell viability after 72 hrs by cell counting method; assay type: cell-based; conditions: ccrf-cem, 72 h
In short: (§3)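 (5–7.5) × 10^? CEM cells per well were grown with compound for 72 h at 37 °C under humidified CO2. Cells were counted in a Coulter counter.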

Human alphaherpesvirus 2 = experiment: Antiviral activity against Herpes simplex virus 2 G infected in human HEL cells assessed as inhibition of virus-induced cytopathic effect; assay type: functional, cell-based; conditions: Human alphaherpesvirus 2, strain G
In short: (§4)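 Confluent HEL fibroblast monolayers were inoculated in 96-well plates with 100 CCID50 of virus in the presence of serially varied compound concentrations. Cytopathicity was scored once untreated infected controls reached full CPE.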

[2] = system: Human immunodeficiency virus 1; experiment: Antiviral activity against HIV1 X4LAI.04 infected in human MT4 cells assessed as decrease in viral replication by p24gag-based luminex assay; assay type: functional, cell-based; conditions: Human immunodeficiency virus 1, X4LAI.04, MT4
In short: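 10^6 MT-4 cells were infected with HIV-1 X4LAI.04 (7 ng p24) for 2 h at 37 °C, then washed with PBS and resuspended. Compounds were added and cultures were kept 3 days at 37 °C. Supernatant p24 was measured by bead-based Luminex. Inhibition was calculated as (1 − p24 treated/p24 untreated) × 100, and EC50 was derived from it.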

[3] = system: Human immunodeficiency virus 1; experiment: Antiviral activity against HIV1 X4LAI.04 infected in human tonsillar tissues assessed as inhibition of virus-induced cytopathic effect by p24gag-based luminex assay; assay type: functional; conditions: Human immunodeficiency virus 1, X4LAI.04
In short: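 Tonsillectomy tissue blocks of 2–3 mm³ were cultured on collagen sponge gels at the air–liquid interface, 27 blocks per donor per condition. Blocks were pretreated with compound overnight, infected with HIV-1 X4LAI.04 and cultured 12 days, with drug replenished at each medium change every 3 days. Medium p24 was measured by Luminex. Inhibition was calculated against untreated tissue, and EC50 was derived from it.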

Human alphaherpesvirus 1 [4] = experiment: Antiviral activity against ACV-resistant thymidine kinase deficient Herpes simplex virus 1 KOS infected in human HEL cells assessed as inhibition of virus-induced cytopathic effect; assay type: functional, cell-based; conditions: Human alphaherpesvirus 1, KOS; in short: as §4
Human alphaherpesvirus 1 [5] = experiment: Antiviral activity against Herpes simplex virus 1 KOS infected in human HEL cells assessed as inhibition of virus-induced cytopathic effect; assay type: functional, cell-based; conditions: Human alphaherpesvirus 1, KOS; in short: as §4
Human betaherpesvirus 5 [6] = experiment: Antiviral activity against human cytomegalovirus AD-169 infected in human HEL cells assessed as inhibition of virus-induced cytopathic effect; assay type: functional, cell-based; conditions: Human betaherpesvirus 5, AD-169, HEL; in short: as §4
Human betaherpesvirus 5 [7] = experiment: Antiviral activity against human cytomegalovirus Davis infected in human HEL cells assessed as inhibition of virus-induced cytopathic effect; assay type: functional, cell-based; conditions: Human betaherpesvirus 5, Davis; in short: as §4
[8] = Cytotoxicity against human HEL cells assessed as alteration to cell morphology by microscopic analysis; assay type: cell-based
In short: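 Minimal cytotoxic concentration is the compound concentration giving a microscopically visible alteration of HEL cell morphology, scored in the antiviral assay cultures.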

Human alphaherpesvirus 3 [9] = experiment: Antiviral activity against Varicella-Zoster virus OKA infected in human HEL cells assessed as inhibition of virus-induced cytopathic effect; assay type: functional, cell-based; conditions: Human alphaherpesvirus 3, strain Oka vaccine; in short: as §1
[10] = Drug metabolism assessed as carboxypeptidase Y (unknown origin)-mediated metabolite 81 peak measured with in 1 hr by [31P]-NMR spectroscopic analysis; assay type: ADME; conditions: human
[11] = Drug metabolism assessed as carboxypeptidase Y (unknown origin)-mediated metabolite 81 formation measured after 24 hrs by [31P]-NMR spectroscopic analysis; assay type: ADME; conditions: human
[12] = Selectivity index, ratio of IC50 for human MT4 cells to EC50 for HIV1 X4LAI.04; assay type: toxicity; conditions: read-out: Ratio IC50/EC50
[13] = as §2; assay type: cell-based, CCRF-CEM; conditions: CEM cells (CCRF-CEM); in short: as §3

SMILES | CC50 (HEL) [µM] | EC50 (Human alphaherpesvirus 3 [1]) [µM] | IC50 (MT4) [µM] | CC50 (CCRF-CEM) [µM] | EC50 (Human alphaherpesvirus 2) [µM] | EC50 [2] [µM] | EC50 [3] [µM] | EC50 (Human alphaherpesvirus 1 [4]) [µM] | EC50 (Human alphaherpesvirus 1 [5]) [µM] | EC50 (Human betaherpesvirus 5 [6]) [µM] | EC50 (Human betaherpesvirus 5 [7]) [µM] | MCC [8] [µM] | EC50 (Human alphaherpesvirus 3 [9]) [µM] | Drug metabolism [10] | Drug metabolism [11] | selectivity ratio [12] | CC50 at 72 h [13] [µM]
Nc1nc(O)c2ncn(CSC(CO)CO)c2n1 | > 100 | > 50 | > 150 | > 500 | 0.5 | > 150 | > 30 | 1.6 | 0.4 | > 50 | 40.8 | 50 to 100 | 6.9 |  |  |  | 
COc1nc(N)nc2c1ncn2CCC(COP(=O)(N[C@@H](C)C(=O)OCc1ccccc1)Oc1ccccc1)COP(=O)(N[C@@H](C)C(=O)OCc1ccccc1)Oc1ccccc1 (stereo partly specified) | 25 | 20 | 20 | 19 | > 100 | 12 |  | 100 | 100 | > 50 | 37 | 50 to 100 | 22 |  |  |  | 
CCOC(=O)[C@H](C)NP1(=O)OCC(OCn2cnc3c(=O)[nH]c(N)nc32)CO1 (stereo partly specified) |  |  | > 150 |  |  | 22 | 4.6 |  |  |  |  |  |  |  |  |  | 
C[C@H](NP(=O)(OCC(CO)CCn1cnc2c(=O)[nH]c(N)nc21)Oc1ccccc1)C(=O)OCc1ccccc1 (stereo partly specified) | > 100 | 45 | > 150 | > 250 | 16 | 10 | > 20 | ≥ 100 | 8 | > 50 | > 50 | 50 to 100 | 2.6 |  |  |  | 
Nc1nc(Cl)c2ncn(CCC(CO)CO)c2n1 | > 100 | > 50 | > 150 | 400 | > 100 | > 150 | > 60 | > 100 | > 100 | > 50 | > 50 | 50 to 100 | > 50 |  |  |  | 
C[C@H](NP(=O)(OCC(CO)OCn1cnc2c(=O)[nH]c(N)nc21)Oc1cccc2ccccc12)C(=O)OCc1ccccc1 (stereo partly specified) |  | 28.2 | 100 |  | 0.5 | 8 | 11 | 3 | 0.4 | 9.5 | 6.5 | > 100 | 9.5 |  |  |  | 
CCC(C)(C)COC(=O)[C@H](C)NP(=O)(OCC(CO)CCn1cnc2c(OC)nc(N)nc21)Oc1cccc2ccccc12 (stereo partly specified) | 28 | 9.7 | 17 | 18 | 10 | 24 |  | ≥ 20 | 11 | 43 | > 50 | 50 to 100 | 4.4 |  |  |  | 
CC(=O)OCC(CO)OCn1cnc2c(Cl)nc(N)nc21 (stereo unspecified) |  |  | > 150 | ≥ 250 |  | > 150 | > 10 |  |  |  |  |  |  |  |  |  | 
C[C@H](NP(=O)(OCC(COP(=O)(N[C@@H](C)C(=O)OCc1ccccc1)Oc1ccccc1)SCn1cnc2c(=O)[nH]c(N)nc21)Oc1ccccc1)C(=O)OCc1ccccc1 (stereo partly specified) | > 100 | > 50 | 21 | 77 | > 100 | 24 | > 3 | > 100 | > 100 | > 50 | > 50 | 50 to 100 | 23 |  |  |  | 
COc1nc(N)nc2c1ncn2CCC(CO)COP(=O)(N[C@@H](C)C(=O)OCc1ccccc1)Oc1cccc2ccccc12 (stereo partly specified) | 49 | 23 | 12 | 27 | 20 | 23 |  | 20 | 38 | > 50 | 50 | 50 to 100 | 17 |  |  |  | 
COc1nc(N)nc2c1ncn2CCC(COP(=O)(N[C@@H](C)C(=O)OCC(C)(C)C)Oc1cccc2ccccc12)COP(=O)(N[C@@H](C)C(=O)OCC(C)(C)C)Oc1cccc2ccccc12 (stereo partly specified) | 2.5 | 7.7 | 5 | 4.6 | > 100 | 8.2 |  | > 100 | > 100 | 15 | 20 | 20 to 100 | 4.3 |  |  |  | 
COc1nc(N)nc2c1ncn2CCC(CO)COP(=O)(N[C@@H](C)C(=O)OCC(C)(C)C)Oc1cccc2ccccc12 (stereo partly specified) | 7.6 | 6.2 | 35 | 17 | 9 | 41 |  | 15 | 9 | 50 | 40 | 50 to 100 | 2 |  |  |  | 
CCC(C)(C)COC(=O)[C@H](C)NP(=O)(OCC(CCn1cnc2c(OC)nc(N)nc21)COP(=O)(N[C@@H](C)C(=O)OCC(C)(C)CC)Oc1cccc2ccccc12)Oc1cccc2ccccc12 (stereo partly specified) | 5 | 9.5 | 9 | 7.2 | > 100 | 5.6 |  | > 100 | > 100 | > 20 | > 20 | 50 to 100 | 6.4 |  |  |  | 
CC(C)OC(=O)[C@H](C)NP(=O)(OCC(CO)OCn1cnc2c(=O)[nH]c(N)nc21)Oc1cccc2ccccc12 (stereo partly specified) | > 50 | ≥ 10.8 | 150 | 35 | 3 | 40 |  | ≥ 75 | 2 | > 50 | 6.8 | > 100 | ≥ 23.5 | Metabolite_Detected | Metabolite_Notdetected |  | 
COC(=O)[C@H](C)NP(=O)(OCC(CO)CCn1cnc2c(OC)nc(N)nc21)Oc1cccc2ccccc12 (stereo partly specified) | 37 | 25 | 10 | 15 | > 100 | 16 |  | > 100 | > 100 | 32 | 14 | 50 to 100 | 13 |  |  |  | 
COc1nc(N)nc2c1ncn2CCC(CO)COP(=O)(N[C@@H](C)C(=O)OCc1ccccc1)Oc1ccccc1 (stereo partly specified) | ≥ 83 | 22.2 | 23 | 32 | 29 | 1.1 | 0.9 | 39 | 39 | 31.6 | 7.9 | 50 to 100 | 17.1 |  |  | 2.1 | 
COc1nc(N)nc2c1ncn2CCC(CO)CO | > 100 | > 50 | > 150 | 246 | > 100 | > 150 | > 30 | > 100 | > 100 | > 50 | > 50 | 50 to 100 | 22.8 |  |  |  | 
Nc1nc(O)c2ncn(COC(CO)CO)c2n1 [GANCICLOVIR] | 273 |  | > 50 |  | 0.04 | > 50 | 5 |  |  |  |  | 100 to 350 |  |  |  |  | > 100
Nc1nc2c(ncn2CCC(CO)CO)c(=O)[nH]1 [PENCICLOVIR] | > 100 | 10.2 | > 150 |  |  | > 150 | 11 | 4 |  | > 50 | > 50 | > 100 |  |  |  |  | 

From ChEMBL document CHEMBL4017507 (J Med Chem, 2017)
